Most compounds without a hit are left out; they make up all but 2.7% or so of the library.
PAFAH1B3 FP inh – PAFAH1B3 (human) inhibition; Q15102; recombinant PAFAH1B3, FP-rhodamine probe, fluorescence polarization; inhibition, % at 3.39 µM; actives 0.28% (n = 340,000); AID 492972;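 active = inhibition above the screen-wide average of all tested compounds plus 3 SD, cut at about 25% in these data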
Target sequence (Q15102 whole entry, looked up): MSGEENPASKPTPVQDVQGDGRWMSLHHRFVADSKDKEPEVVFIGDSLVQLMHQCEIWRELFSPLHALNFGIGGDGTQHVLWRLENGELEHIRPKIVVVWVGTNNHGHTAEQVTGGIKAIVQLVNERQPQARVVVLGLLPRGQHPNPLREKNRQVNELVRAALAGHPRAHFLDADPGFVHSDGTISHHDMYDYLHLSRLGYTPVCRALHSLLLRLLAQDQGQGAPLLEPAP
PAFAH1B2 inh – PAFAH1B2 (human) inhibition. recombinant PAFAH1B2, FP-rhodamine activity probe, fluorescence polarization. actives 1.2% (n = 340,000). inhibition, % at 3.39 µM;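 active = inhibition above the mean of all tested compounds plus 3 SD, cut at about 24% in these data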
pPAFAH FP inh – inhibitors of human plasma PAF acetylhydrolase (pPAFAH) | Q13093 | recombinant pPAFAH, FP-rhodamine probe fluorescence polarization | inhibition, % at 3.39 µM | actives 1.5% (n = 330,000) | AID 463082;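 active = inhibition above the mean inhibition across the screen plus 3 SD, cut at about 25% in these data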;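 also: inhibitors block binding of the rhodamine activity-based probe so polarization drops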
Target sequence (Q13093 whole entry, looked up): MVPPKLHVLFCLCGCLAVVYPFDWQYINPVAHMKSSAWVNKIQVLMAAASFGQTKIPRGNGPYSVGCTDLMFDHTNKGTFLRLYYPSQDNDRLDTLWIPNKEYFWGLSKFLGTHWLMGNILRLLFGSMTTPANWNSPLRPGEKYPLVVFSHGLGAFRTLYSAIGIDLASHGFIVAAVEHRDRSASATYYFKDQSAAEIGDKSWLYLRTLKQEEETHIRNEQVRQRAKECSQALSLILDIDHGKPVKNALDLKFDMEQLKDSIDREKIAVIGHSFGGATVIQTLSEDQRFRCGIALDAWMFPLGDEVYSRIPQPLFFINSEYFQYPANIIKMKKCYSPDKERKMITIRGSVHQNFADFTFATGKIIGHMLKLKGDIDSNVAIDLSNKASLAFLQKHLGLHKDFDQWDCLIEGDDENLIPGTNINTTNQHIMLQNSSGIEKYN
RBBP9 inh – inhibitors of human serine hydrolase RBBP9 | O75884 | recombinant RBBP9, FP-Rh probe fluorescence polarization | inhibition, % at 7.94 µM | actives 0.2% (n = 220,000);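 active = inhibition above the campaign mean of all tested compounds plus 3 SD, cut at about 14% in these data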
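Test system: recombinant human RBBP9. Quantity: 2.5 µM RBBP9 dispensing solution, before mixing. Detection: FP readout at 525/598 nm. Reagent: Serine-hydrolase probe FP-Rh, 375 nM pre-mixing. Measure: % inhibition. Control set: DMSO-treated enzyme wells and wells lacking RBBP9. Buffer or medium: Tris-NaCl-Pluronic buffer, pH 8.0. Times: preincubation 30 min plus labeling 45 min at 25 °C.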
PAFAH2 FP inh – PAFAH2 (human) inhibition; Q99487; recombinant PAFAH2, FP-rhodamine activity probe, fluorescence polarization; inhibition, % at 3.39 µM; actives 0.99% (n = 340,000); AID 492956;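 active = inhibition above the mean over all tested compounds plus 3 SD, cut at about 30% in these data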;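 also: inhibitors block probe labeling of enzyme so polarization drops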
PAFAH2 FP conf – confirmation of human PAFAH2 inhibitors | shares compounds with PAFAH2 FP inh | recombinant PAFAH2, FP-rhodamine activity probe, fluorescence polarization | inhibition, % at 3.39 µM | actives 65% (n = 2,300);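 active = mean inhibition over three repeats above a set limit taken from the earlier primary screen, cut at about 30% in these data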;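 also: inhibitor blocks binding of rhodamine activity probe so polarization falls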
Hits are given with their value; - = inactive; . = not tested or not shown; ! = not confirmed by another sample.

SMILES | PAFAH1B3 FP inh | PAFAH1B2 inh | pPAFAH FP inh | RBBP9 inh | PAFAH2 FP inh | PAFAH2 FP conf
O=S(=O)(Nc1c(O)ccc2ccccc12)c1cccc2ccccc12 | - | - | - | . | 31.5 | -
COc1ccc(/C=C/C(=O)OCC(=O)NCCCc2ccccc2)cc1OC | - | - | - | . | 52 | 40
CS/C(N)=N/N=C/c1cc(Br)cc(Br)c1O | - | - | - | - | 63 | 43
CN(C(=O)COC(=O)c1ccc2c(c1)OCO2)C1CCCCC1 | - | - | - | . | 66.7 | 67.1
NS(=O)(=O)c1cc2c(cc1Cl)NC(CSCc1ccccc1)=NS2(=O)=O | - | - | - | - | 34 | -
CCc1ccc(N2CC(C(=O)N3CCN(c4ccccn4)CC3)CC2=O)cc1 (stereo not given) | - | - | - | . | - | .
Clc1ccc(CNc2ncnc3[nH]ncc23)c(Cl)c1 | - | - | . | . | - | .
O=C(CCNC(=O)c1ccco1)Nc1ccc(SC(F)F)cc1 | - | - | - | - | - | .
O=C(Nc1ccc(O)cc1C(=O)O)c1cccc(Br)c1 | - | - | - | - | 37.6 | -
CC(C)CC(N=Cc1c(O)c2ccccc2oc1=O)C(=O)O (stereo not given) | - | - | - | - | - | .
O=C(NCCc1ccc(C(F)(F)F)cc1)C1CCC(=O)N(CCCc2ccccc2)C1 (stereo not given) | - | - | - | . | 53 | 53
O=S(=O)(c1ccc(Cl)nc1)N1CCOCC1 | - | - | - | . | - | .
C/C(CC(=O)Nc1ccc(N(C)C)cc1)=N\NC(=O)C(=O)NCc1ccccc1 | - | - | - | - | 46 | -
O=C(COC(=O)C1C2CC3OC(=O)C1C3C2)Nc1ccccc1 (stereo not given) | - | - | - | . | 75 | 66
O=C(OCCOc1ccccc1)c1n[nH]c2ccccc12 | - | - | - | - | - | .
COC(=O)[C@]1(CC(C)C)N[C@H](c2ccc(-c3ccc(F)cc3)c(OC)c2)[C@@H]2C(=O)N(C)C(=O)[C@@H]21 | - | - | - | . | - | .
O=C(COC(=O)c1ccc(O)cc1)NCCC1=CCCCC1 | - | - | - | - | 57 | 50
C=CCOc1ccc(/C=C/C(=O)OCC(=O)NC2CCCCCCC2)cc1 | - | - | - | . | 66.5 | 72.2
O=C(COC(=O)CC1CC2CCC1C2)NCc1ccccc1 (stereo not given) | - | - | - | . | 46 | -
O=C(COC(=O)/C=C/c1ccc(F)cc1)Nc1cc(C(F)(F)F)ccc1N1CCOCC1 | - | - | - | - | - | .
COc1ccc(Cl)cc1NC(=O)CN(C)C(=O)c1cc(-c2ccncc2)nc2ccccc12 | - | - | - | . | - | .
O=C(Cc1cccs1)Nc1nnc(Cc2ccccc2)s1 | - | - | - | - | - | .
CC1=NN(c2ccccc2)C(=O)/C1=C\C=C\c1ccccc1 | . | . | - | - | . | .
COC(=O)CCCC1=CC2=CC(=O)C(C)(OC(=O)c3cccs3)C(=O)C2=CN1c1ccccc1 (stereo not given) | - | - | - | . | - | .
COc1cccc(NC(=O)COC(=O)C2CC2)c1 | - | - | - | . | 69 | 57
SMILES | PAFAH1B3 FP inh | PAFAH1B2 inh | pPAFAH FP inh | RBBP9 inh | PAFAH2 FP inh | PAFAH2 FP conf
O=Nc1c(O)ccc2cc(S(=O)(=O)O)ccc12 | - | - | . | . | - | .
O=C(OCc1nnc(-c2ccccc2)o1)c1ccc(CO)cc1 | - | - | - | - | 54.8 | 56.4
N#Cc1ccccc1NC(=O)COC(=O)c1ccc2c(c1)OCO2 | - | - | - | . | 62 | 53
COc1cccc(CC(=O)Nc2cc(S(=O)(=O)N3CCOCC3)ccc2OC)c1 | - | - | . | . | 39 | -
Cc1ccsc1C(=O)OCC(=O)Nc1cccc(S(=O)(=O)N2CCOCC2)c1 | - | - | - | - | 77 | 58
CCCCNC(=O)c1onc(CSc2cc(C)cc(C)c2)c1C(=O)O | - | - | - | - | 37.9 | -
O=C(OCC1CC(c2ccccc2)=NO1)c1ccco1 (stereo not given) | - | - | - | - | 33 | -
CCC(CC)NC(=O)COC(=O)c1cc(Br)ccc1Cl | - | - | - | - | 33 | -
CCOC(=O)CC[C@H](NC(=O)Cn1cnc2c(NCc3ccccc3)ncnc21)C(=O)OCC | - | - | - | . | - | .
Cc1ccc(NC(=O)CSCc2ccco2)cc1 | - | - | - | - | - | .
CCN(CC)S(=O)(=O)c1cc(C(=O)OCC(=O)Nc2cccc(Br)c2)ccc1F | - | - | - | - | 32 | -
O=c1c2ccccc2nc(COc2ccccc2)n1/N=C/c1ccc(O)c(O)c1 | - | - | - | - | 30.2 | -
CCN(CC)S(=O)(=O)c1cc(C(=O)OCC(=O)c2ccc3c(c2)NC(=O)CO3)ccc1F | - | - | - | - | - | .
COc1cc(C=c2c3ccccc3n3c2cc(-c2ccccc2)[n+]3C)cc(OC)c1OC | - | - | . | . | 55 | -
O=C(O)c1cc(N/N=C/C(Cl)=C/c2ccccc2)ccc1Cl | - | - | - | - | - | .
O=C(c1cccc(Oc2ccc([N+](=O)[O-])cc2Cl)c1)N1CCCCC1 | - | - | - | - | - | .
Cc1cccc(C(=O)O/N=C(\N)CS(=O)(=O)c2ccccc2)c1 | - | - | - | . | 43.9 | 36.4
Cc1cc(C)cc(NC(=O)COC(=O)CCC2CCCC2)c1 | - | - | - | . | - | .
Cc1ccccc1OCC(=O)NCCCNC(=O)c1cccnc1 | - | - | - | . | - | .
O=C(COC(=O)c1ccc2c(c1)OCCO2)NCCC1=CCCCC1 | - | - | - | - | 58 | 47
Cc1nn(-c2ccccc2)c(C)c1NC(=O)COC(=O)/C=C/c1ccccc1 | - | - | - | . | 38.6 | 32.3
COc1ccc(C)cc1NC(=O)C1CC1c1ccccc1 (stereo not given) | - | - | - | . | - | .
Cc1ccc(-c2nnc(COC(=O)c3cccs3)o2)cc1 | - | - | - | . | 53.9 | 37.9
COC(=O)c1c(NC(=O)/C=C/C(=O)O)sc(C)c1-c1ccc(C)cc1 | - | - | - | - | - | .
Cc1ccc(S(=O)(=O)NC(CC(C)C)C(=O)N2CCCCCCC2)cc1 (stereo not given) | - | - | - | . | - | .
CCCCNC(=O)c1onc(CSc2ccccc2C)c1C(=O)O | - | - | - | - | 30.1 | 35.2
C[C@H](CO)N1C[C@H](C)[C@@H](CN(C)C(=O)Nc2ccc(C(F)(F)F)cc2)Oc2c(NC(=O)Cc3ccccc3)cccc2C1=O | - | - | - | . | - | .
CCOC(=O)N1CCN(C(=O)c2ccccc2NC(C)=O)CC1 | - | - | - | - | - | .
Cc1cc(SCC(=O)c2ccc3c(c2)OCO3)nc2ccccc12 | - | - | - | - | - | .

Screening data from PubChem BioAssay.
